From ChEMBL document CHEMBL1138835, “Inhibitors of multiple mutants of Plasmodium falciparum dihydrofolate reductase and their antimalarial activities” (J Med Chem, 2004)

Tests used:
[1] = biological target: Bifunctional dihydrofolate reductase-thymidylate synthase (Plasmodium falciparum K1, UniProt P13922, C59R/N51I/S108N); assay: Binding affinity towards mutant dihydrofolate reductase (N51I+C59R+S108N DHFR) of Plasmodium falciparum
[2] = test system: Bifunctional dihydrofolate reductase-thymidylate synthase (Plasmodium falciparum K1), P13922 [UNDEFINED MUTATION]; assay: Ratio of binding affinity for mutant (A16V+S108T) to that of wild type dihydrofolate reductase
Chain of Bifunctional dihydrofolate reductase-thymidylate synthase (Plasmodium falciparum K1), P13922 [UNDEFINED MUTATION] (P13922 whole entry, looked up, stated change not applied): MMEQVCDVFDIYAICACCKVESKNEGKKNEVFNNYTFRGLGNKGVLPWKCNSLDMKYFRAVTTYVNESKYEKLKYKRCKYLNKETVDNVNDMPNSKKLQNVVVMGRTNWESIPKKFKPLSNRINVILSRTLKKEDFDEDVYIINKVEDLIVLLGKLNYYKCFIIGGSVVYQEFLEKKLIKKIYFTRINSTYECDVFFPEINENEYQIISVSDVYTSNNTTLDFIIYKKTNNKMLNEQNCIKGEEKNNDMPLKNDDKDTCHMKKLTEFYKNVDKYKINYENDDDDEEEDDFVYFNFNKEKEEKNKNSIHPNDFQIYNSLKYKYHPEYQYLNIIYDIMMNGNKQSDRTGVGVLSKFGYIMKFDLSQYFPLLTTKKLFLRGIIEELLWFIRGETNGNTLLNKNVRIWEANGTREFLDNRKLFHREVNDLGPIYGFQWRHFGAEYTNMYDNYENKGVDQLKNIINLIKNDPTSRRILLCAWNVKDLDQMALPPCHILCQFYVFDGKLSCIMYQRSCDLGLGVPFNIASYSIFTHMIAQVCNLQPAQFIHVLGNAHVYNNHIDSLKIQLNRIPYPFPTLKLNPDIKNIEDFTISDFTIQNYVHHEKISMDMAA
Method in brief: (§1)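 Each ratio is Ki for the mutant PfDHFR divided by Ki for wild-type PfDHFR. The recombinant enzymes were expressed in E. coli BL21(DE3)pLysS and purified on methotrexate-Sepharose. Ki was derived assuming inhibitors compete with substrate binding.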

[3] = biological target: Bifunctional dihydrofolate reductase-thymidylate synthase (Plasmodium falciparum K1, UniProt P13922, C59R/I164L/N51I/S108N); assay: Binding affinity towards mutant dihydrofolate reductase (N51I+C59R+S108N+I164L DHFR) of Plasmodium falciparum
Chain of Bifunctional dihydrofolate reductase-thymidylate synthase (Plasmodium falciparum K1, UniProt P13922, C59R/I164L/N51I/S108N) (P13922 whole entry, looked up, stated change not applied): as above

[4] = test system: Bifunctional dihydrofolate reductase-thymidylate synthase (Plasmodium falciparum K1), P13922 [UNDEFINED MUTATION]; assay: Ratio of binding affinity for mutant (N51I+C59R+S108N+I164L) to that of wild type dihydrofolate reductase; method in brief: as §1
[5] = test system: Bifunctional dihydrofolate reductase-thymidylate synthase (Plasmodium falciparum K1), P13922 [UNDEFINED MUTATION]; assay: Ratio of binding affinity for mutant (C59R+S108N+I164L) to that of wild type dihydrofolate reductase; method in brief: as §1
[6] = biological target: Bifunctional dihydrofolate reductase-thymidylate synthase (Plasmodium falciparum K1, UniProt P13922, C59R/I164L/S108N); assay: Binding affinity towards mutant dihydrofolate reductase (C59R+S108N+I164L DHFR) of Plasmodium falciparum
Chain of Bifunctional dihydrofolate reductase-thymidylate synthase (Plasmodium falciparum K1, UniProt P13922, C59R/I164L/S108N) (P13922 whole entry, looked up, stated change not applied): as above

[7] = biological target: Bifunctional dihydrofolate reductase-thymidylate synthase (Plasmodium falciparum K1) (UniProt P13922); assay: Ratio of binding affinity for mutant (N51I+C59R+S108N) to that of wild type dihydrofolate reductase; method in brief: as §1
Chain of Bifunctional dihydrofolate reductase-thymidylate synthase (Plasmodium falciparum K1) (P13922 whole entry, looked up): as the sequence (P13922 whole entry, looked up, stated change not applied) above

[8] = biological target: Bifunctional dihydrofolate reductase-thymidylate synthase (Plasmodium falciparum K1, UniProt P13922, A16V/S108T); assay: Binding affinity towards mutant dihydrofolate reductase (A16V+S108T DHFR) of Plasmodium falciparum.
Chain of Bifunctional dihydrofolate reductase-thymidylate synthase (Plasmodium falciparum K1, UniProt P13922, A16V/S108T) (P13922 whole entry, looked up, stated change not applied): as above

KB [9] = assay: Relative antiplasmodial activity to cytotoxicity in Plasmodium falciparum Csl-2 infected KB cells; format: functional
KB [10] = assay: In vitro cytotoxicity against Plasmodium falciparum infected KB cell line; format: functional, cell-based; details: Homo sapiens
Method in brief: (§2)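 Cytotoxicity (IC50, μM) run against three mammalian lines: Vero (African green monkey kidney fibroblasts), KB (human epidermoid carcinoma) and BC (human breast cancer). Testing followed the Skehan et al. protocol.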

KB [11] = assay: Relative antiplasmodial activity to cytotoxicity in Plasmodium falciparum TM4/8.2 infected KB cells; format: functional
BC [12] = assay: In vitro cytotoxicity against BC cell line.; details: Homo sapiens
Vero [13] = assay: In vitro cytotoxicity against Plasmodium falciparum infected vero cell line.; format: functional, cell-based; details: Chlorocebus sabaeus; method in brief: as §2
KB [14] = assay: Relative antiplasmodial activity to cytotoxicity in Plasmodium falciparum V1/S infected KB cells; format: functional
Vero [15] = assay: Relative antiplasmodial activity to cytotoxicity in Plasmodium falciparum TM4/8.2 infected Vero cells; format: functional
Vero [16] = assay: Relative antiplasmodial activity to cytotoxicity in Plasmodium falciparum V1/S infected Vero cells; format: functional
BC [17] = assay: Relative antiplasmodial activity to cytotoxicity in Plasmodium falciparum Csl-2 infected BC cells; format: functional
Vero [18] = assay: Relative antiplasmodial activity to cytotoxicity in Plasmodium falciparum Csl-2 infected Vero cells; format: functional
BC [19] = assay: Relative antiplasmodial activity to cytotoxicity in Plasmodium falciparum TM4/8.2 infected BC cells; format: functional

Chain of Bifunctional dihydrofolate reductase-thymidylate synthase (Plasmodium falciparum K1, UniProt P13922, C59R/N51I/S108N) (P13922 whole entry, looked up, stated change not applied): as above

## NC1=NC(c2cccc(Oc3ccccc3)c2)N(c2ccc(Cl)cc2)C(N)=N1 (stereo not given)
[1]
  Ki: 23.6 nM
[2]
  Ratio: 5.4
[3]
  Ki: 239 nM
[4]
  Ratio: 478
[5]
  Ratio: 264
[6]
  Ki: 132 nM
[7]
  Ratio: 47.1
[8]
  Ki: 2.7 nM

## CCCCCCCC1N=C(N)N=C(N)N1c1cccc(Cl)c1 (stereo not given)
KB [9]
  Safety ratio: 7.1
[1]
  Ki: 1 nM
KB [10]
  IC50: 1000 nM
KB [11]
  Safety ratio: 25
BC [12]
  IC50: 1800 nM
[2]
  Ratio: 1.4
[3]
  Ki: 0.8 nM
Vero [13]
  IC50: > 50000 nM
KB [14]
  Safety ratio: 0.4
Vero [15]
  Safety ratio: >1250
[4]
  Ratio: 0.3
[5]
  Ratio: 0.1
[6]
  Ki: 0.3 nM
Vero [16]
  Safety ratio: >20
BC [17]
  Safety ratio: 12.9
Vero [18]
  Safety ratio: >357
[7]
  Ratio: 0.4
[8]
  Ki: 3.8 nM
BC [19]
  Safety ratio: 45

## CC(=O)OCCCc1nc(N)nc(N)c1-c1cccc(Cl)c1
KB [9]
  Safety ratio: 9.4
[1]
  Ki: 1.8 nM
KB [10]
  IC50: 17000 nM
KB [11]
  Safety ratio: 10.6
BC [12]
  IC50: 10000 nM
[3]
  Ki: 31.4 nM
Vero [13]
  IC50: 50000 nM
KB [14]
  Safety ratio: 3.2
Vero [15]
  Safety ratio: 31.3
[4]
  Ratio: 10.1
[5]
  Ratio: 1
[6]
  Ki: 3.2 nM
Vero [16]
  Safety ratio: 9.4
BC [17]
  Safety ratio: 5.6
Vero [18]
  Safety ratio: 27.8
[7]
  Ratio: 0.6
BC [19]
  Safety ratio: 6.3

## CCCCCCC1(C)N=C(N)N=C(N)N1c1ccc(Cl)cc1 (stereo not given)
[1]
  Ki: 11.3 nM
[2]
  Ratio: 1590
[3]
  Ki: 69.2 nM
[4]
  Ratio: 115
[5]
  Ratio: 69.6
[6]
  Ki: 41.8 nM
[7]
  Ratio: 18.8
[8]
  Ki: 955 nM

## CCc1nc(N)nc(N)c1-c1ccccc1
[1]
  Ki: 3 nM
[3]
  Ki: 32 nM
[6]
  Ki: 25 nM

## CCCOc1ccc(C2N=C(N)N=C(N)N2c2cccc(Cl)c2)cc1 (stereo not given)
KB [9]
  Safety ratio: 2.1
[1]
  Ki: 2.1 nM
KB [10]
  IC50: 6000 nM
KB [11]
  Safety ratio: 24
BC [12]
  IC50: 30000 nM
[3]
  Ki: 2.7 nM
Vero [13]
  IC50: > 50000 nM
KB [14]
  Safety ratio: 2.1
Vero [15]
  Safety ratio: >200
[6]
  Ki: 0.5 nM
Vero [16]
  Safety ratio: >17.2
BC [17]
  Safety ratio: 10.3
Vero [18]
  Safety ratio: >17.2
[8]
  Ki: 9.3 nM
BC [19]
  Safety ratio: 120

## CC(C)C1(C)N=C(N)N=C(N)N1c1ccc(Cl)cc1 (stereo not given)
[1]
  Ki: 1370 nM
[2]
  Ratio: 1230
[3]
  Ki: > 10000 nM
[4]
  Ratio: > 274
[5]
  Ratio: 127
[6]
  Ki: 4620 nM
[7]
  Ratio: 37.5
[8]
  Ki: 44800 nM

## Nc1nc(N)c(-c2cccc(Cl)c2)c(CCCO)n1
KB [9]
  Safety ratio: 5.3
[1]
  Ki: 2.3 nM
KB [10]
  IC50: 10100 nM
KB [11]
  Safety ratio: 9.2
BC [12]
  IC50: 15000 nM
[3]
  Ki: 57 nM
Vero [13]
  IC50: 22300 nM
KB [14]
  Safety ratio: 1.6
Vero [15]
  Safety ratio: 20.3
[4]
  Ratio: 6.1
[5]
  Ratio: 3.2
[6]
  Ki: 29 nM
Vero [16]
  Safety ratio: 3.6
BC [17]
  Safety ratio: 7.9
Vero [18]
  Safety ratio: 11.7
[7]
  Ratio: 0.25
BC [19]
  Safety ratio: 13.6

## Nc1nc(N)c(-c2ccccc2)c(CCCO)n1
[1]
  Ki: 58.5 nM
[3]
  Ki: 549 nM
[4]
  Ratio: 6.5
[5]
  Ratio: 1.4
[6]
  Ki: 121 nM
[7]
  Ratio: 0.7

## CC(C)C1(C)N=C(N)N=C(N)N1c1cccc(Cl)c1 (stereo not given)
[1]
  Ki: 196 nM
[2]
  Ratio: 85
[3]
  Ki: 472 nM
[4]
  Ratio: 18.1
[5]
  Ratio: 8.4
[6]
  Ki: 213 nM
[7]
  Ratio: 7.7
[8]
  Ki: 2180 nM

## CC(=O)OCCCc1nc(N)nc(N)c1-c1ccccc1
[1]
  Ki: 5 nM
[3]
  Ki: 237 nM
[4]
  Ratio: 22.3
[5]
  Ratio: 1.7
[6]
  Ki: 18 nM
[7]
  Ratio: 0.5
